Measurements taken from ChEMBL document CHEMBL4265950, “Discovery of furyl/thienyl β-carboline derivatives as potent and selective PDE5 inhibitors with excellent vasorelaxant effect” (Eur J Med Chem, 2018).

Legend:
[1] = target: cGMP-specific 3',5'-cyclic phosphodiesterase (Rattus norvegicus, UniProt O54735); assay: (§1) Inhibition of PDE5 in Wistar rat mesentric arteries assessed as inhibition of phenylephrine-induced contraction by measuring increase in acetylcholine-induced vasorelaxation by pressure myographic method
Summary of the method: (§2)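 Third-order rat mesenteric arteries (110–150 µm), 3–4 mm unbranched segments, cannulated in PSS (pH 7.4, 95% O2/5% CO2). Equilibrated 35 min while pressure was stepped 10→60 mmHg. Checked with 120 mM KCl and acetylcholine, then constricted with 20 µM phenylephrine (norepinephrine in text) and given compounds cumulatively. Ca²⁺-free PSS set maximal dilation. Outer diameter recorded as % relaxation; EC50 from normalized nonlinear fit.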

[2] = target: cGMP-specific 3',5'-cyclic phosphodiesterase (Rattus norvegicus) (UniProt O54735); assay: as §1; summary of the method: as §2
[3] = target: Dual specificity calcium/calmodulin-dependent 3',5'-cyclic nucleotide phosphodiesterase 1A (Homo sapiens, UniProt P54750); assay: Inhibition of full length recombinant human N-terminal GST-tagged PDE1A expressed in baculovirus infected sf9 cells using FAM-cyclic-3',5-AMP as substrate after 1 hr by fluorescence polarization assay
Summary of the method: (§3)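 Fluorescence polarization assay run at 25 °C for 60 min in 40 mM MOPS pH 7.5, 0.5 mM EDTA, 15 mM MgCl2, 0.15 mg/mL BSA, 1 mM DTT, 0.05% ProClin 200. Contained 15 ng/mL PDE isoform and 100 nM FAM-cGMP or FAM-cAMP according to isoform, with 1% DMSO final. Binding agent added for 1 h at 25 °C; read at […] nm. IC50 from normalized nonlinear dose-response fit.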

[4] = target: High affinity cGMP-specific 3',5'-cyclic phosphodiesterase 9A (Homo sapiens, UniProt O76083); assay: Inhibition of full length recombinant human N-terminal GST-tagged PDE9A2 expressed in baculovirus infected sf9 cells using […] as substrate after 1 hr by fluorescence polarization assay; summary of the method: as §3
[5] = target: cGMP-inhibited 3',5'-cyclic phosphodiesterase 3B (Homo sapiens, UniProt Q13370); assay: Inhibition of recombinant human N-terminal GST-tagged PDE3B (592 to end residues) expressed in baculovirus infected sf9 cells using FAM-cyclic-3',5-AMP as substrate after 1 hr by fluorescence polarization assay; summary of the method: as §3
[6] = organism: Homo sapiens; assay: Selectivity index, ratio of IC50 for inhibition of full length recombinant human N-terminal GST-tagged PDE6C expressed in baculovirus infected sf9 cells to IC50 for inhibition of full length recombinant human N-terminal GST-tagged PDE5A1 expressed in baculovirus infected sf9 cells
[7] = target: T1, cGMP-specific 3',5'-cyclic phosphodiesterase (Homo sapiens, UniProt O76074); assay: Inhibition of full length recombinant human N-terminal GST-tagged PDE5A1 expressed in baculovirus infected sf9 cells at 100 nM using FAM-cyclic-3',5-GMP as substrate after 1 hr by fluorescence polarization assay relative to control
Summary of the method: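 Single-point test at 100 nM, reported as percent inhibition. Human PDE5 at 15 ng/mL with 100 nM FAM-cGMP in MOPS pH 7.5 buffer (MgCl2, EDTA, BSA, DTT), 1% DMSO final, 60 min at 25 °C. Binding agent added for 1 h, then fluorescence polarization read at […] nm.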

[8] = organism: Homo sapiens; assay: Selectivity index, ratio of IC50 for inhibition of full length recombinant human N-terminal GST-tagged PDE9A2 expressed in baculovirus infected sf9 cells to IC50 for inhibition of full length recombinant human N-terminal GST-tagged PDE5A1 expressed in baculovirus infected sf9 cells
[9] = target: T1, cGMP-specific 3',5'-cyclic phosphodiesterase; assay: Inhibition of full length recombinant human N-terminal GST-tagged PDE5A1 expressed in baculovirus infected sf9 cells using FAM-cyclic-3',5-GMP as substrate after 1 hr by fluorescence polarization assay
[10] = organism: Homo sapiens; assay: Selectivity index, ratio of IC50 for inhibition of full length recombinant human N-terminal GST-tagged PDE8A1 expressed in baculovirus infected sf9 cells to IC50 for inhibition of full length recombinant human N-terminal GST-tagged PDE5A1 expressed in baculovirus infected sf9 cells
[11] = organism: Homo sapiens; assay: Selectivity index, ratio of IC50 for inhibition of recombinant human N-terminal GST-tagged PDE10A1 (2 to 789 residues) expressed in baculovirus infected sf9 cells to IC50 for inhibition of full length recombinant human N-terminal GST-tagged PDE5A1 expressed in baculovirus infected sf9 cells
[12] = target: cAMP and cAMP-inhibited cGMP 3',5'-cyclic phosphodiesterase 10A (Homo sapiens, UniProt Q9Y233); assay: Inhibition of recombinant human N-terminal GST-tagged PDE10A1 (2 to 789 residues) expressed in baculovirus infected sf9 cells using FAM-cyclic-3',5-AMP as substrate after 1 hr by fluorescence polarization assay; summary of the method: as §3
[13] = target: Cone cGMP-specific 3',5'-cyclic phosphodiesterase subunit alpha' (Homo sapiens, UniProt P51160); assay: Inhibition of full length recombinant human N-terminal GST-tagged PDE6C expressed in baculovirus infected sf9 cells using […] as substrate after 1 hr by fluorescence polarization assay
[14] = target: High affinity cAMP-specific and IBMX-insensitive 3',5'-cyclic phosphodiesterase 8A (Homo sapiens, UniProt O60658); assay: Inhibition of full length recombinant human N-terminal GST-tagged PDE8A1 expressed in baculovirus infected sf9 cells using FAM-cyclic-3',5-AMP as substrate after 1 hr by fluorescence polarization assay; summary of the method: as §3
[15] = organism: Homo sapiens; assay: Selectivity index, ratio of IC50 for inhibition of recombinant human N-terminal GST-tagged PDE7A (122 to end residues) expressed in baculovirus infected sf9 cells to IC50 for inhibition of full length recombinant human N-terminal GST-tagged PDE5A1 expressed in baculovirus infected sf9 cells
[16] = target: High affinity 3',5'-cyclic-AMP phosphodiesterase 7A (Homo sapiens, UniProt Q13946); assay: Inhibition of recombinant human N-terminal GST-tagged PDE7A (122 to end residues) expressed in baculovirus infected sf9 cells using FAM-cyclic-3',5-AMP as substrate after 1 hr by fluorescence polarization assay; summary of the method: as §3
[17] = target: Dual 3',5'-cyclic-AMP and -GMP phosphodiesterase 11A (Homo sapiens, UniProt Q9HCR9); assay: Inhibition of full length recombinant human N-terminal GST-tagged PDE11A4 expressed in baculovirus infected sf9 cells using FAM-cyclic-3',5-AMP as substrate after 1 hr by fluorescence polarization assay
[18] = Stability of the compound in PDE5 enzyme assay condition at 100 uM by HPLC analysis; assay type: ADME
[19] = organism: Homo sapiens; assay: Selectivity index, ratio of IC50 for inhibition of full length recombinant human N-terminal GST-tagged PDE11A4 expressed in baculovirus infected sf9 cells to IC50 for inhibition of full length recombinant human N-terminal GST-tagged PDE5A1 expressed in baculovirus infected sf9 cells
[20] = target: cGMP-dependent 3',5'-cyclic phosphodiesterase (Homo sapiens, UniProt O00408); assay: Inhibition of recombinant human N-terminal FLAG-tagged PDE2A (2 to 941 residues) expressed in baculovirus infected sf9 cells using FAM-cyclic-3',5-AMP as substrate after 1 hr by fluorescence polarization assay; summary of the method: as §3
[21] = target: 3',5'-cyclic-AMP phosphodiesterase 4A (Homo sapiens, UniProt P27815); assay: Inhibition of full length recombinant human N-terminal GST-tagged PDE4A1A expressed in baculovirus infected sf9 cells using FAM-cyclic-3',5-AMP as substrate after 1 hr by fluorescence polarization assay

High affinity cAMP-specific and IBMX-insensitive 3',5'-cyclic phosphodiesterase 8A, sequence (O60658 whole entry): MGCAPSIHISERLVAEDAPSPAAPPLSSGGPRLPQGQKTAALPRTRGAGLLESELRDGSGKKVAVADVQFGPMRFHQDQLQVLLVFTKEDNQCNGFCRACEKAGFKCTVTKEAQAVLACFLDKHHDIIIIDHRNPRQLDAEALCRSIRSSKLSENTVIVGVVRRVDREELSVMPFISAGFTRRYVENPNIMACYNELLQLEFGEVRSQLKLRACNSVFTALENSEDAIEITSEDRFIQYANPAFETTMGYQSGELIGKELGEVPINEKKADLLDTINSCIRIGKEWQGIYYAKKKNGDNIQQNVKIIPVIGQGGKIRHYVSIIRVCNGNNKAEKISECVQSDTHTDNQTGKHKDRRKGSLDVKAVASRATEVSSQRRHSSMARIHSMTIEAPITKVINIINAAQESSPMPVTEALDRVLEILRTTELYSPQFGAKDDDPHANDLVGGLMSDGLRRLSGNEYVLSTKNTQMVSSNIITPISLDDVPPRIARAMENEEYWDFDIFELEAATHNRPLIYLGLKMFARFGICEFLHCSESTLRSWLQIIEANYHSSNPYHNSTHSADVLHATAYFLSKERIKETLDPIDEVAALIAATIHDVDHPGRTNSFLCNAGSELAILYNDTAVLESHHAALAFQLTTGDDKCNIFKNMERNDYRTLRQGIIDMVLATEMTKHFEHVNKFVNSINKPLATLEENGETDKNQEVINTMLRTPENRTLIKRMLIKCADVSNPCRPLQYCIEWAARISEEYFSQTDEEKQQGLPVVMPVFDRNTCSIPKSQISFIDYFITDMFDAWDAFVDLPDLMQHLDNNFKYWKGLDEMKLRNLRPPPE
cGMP-dependent 3',5'-cyclic phosphodiesterase, sequence (O00408 whole entry, the tested form may be a part): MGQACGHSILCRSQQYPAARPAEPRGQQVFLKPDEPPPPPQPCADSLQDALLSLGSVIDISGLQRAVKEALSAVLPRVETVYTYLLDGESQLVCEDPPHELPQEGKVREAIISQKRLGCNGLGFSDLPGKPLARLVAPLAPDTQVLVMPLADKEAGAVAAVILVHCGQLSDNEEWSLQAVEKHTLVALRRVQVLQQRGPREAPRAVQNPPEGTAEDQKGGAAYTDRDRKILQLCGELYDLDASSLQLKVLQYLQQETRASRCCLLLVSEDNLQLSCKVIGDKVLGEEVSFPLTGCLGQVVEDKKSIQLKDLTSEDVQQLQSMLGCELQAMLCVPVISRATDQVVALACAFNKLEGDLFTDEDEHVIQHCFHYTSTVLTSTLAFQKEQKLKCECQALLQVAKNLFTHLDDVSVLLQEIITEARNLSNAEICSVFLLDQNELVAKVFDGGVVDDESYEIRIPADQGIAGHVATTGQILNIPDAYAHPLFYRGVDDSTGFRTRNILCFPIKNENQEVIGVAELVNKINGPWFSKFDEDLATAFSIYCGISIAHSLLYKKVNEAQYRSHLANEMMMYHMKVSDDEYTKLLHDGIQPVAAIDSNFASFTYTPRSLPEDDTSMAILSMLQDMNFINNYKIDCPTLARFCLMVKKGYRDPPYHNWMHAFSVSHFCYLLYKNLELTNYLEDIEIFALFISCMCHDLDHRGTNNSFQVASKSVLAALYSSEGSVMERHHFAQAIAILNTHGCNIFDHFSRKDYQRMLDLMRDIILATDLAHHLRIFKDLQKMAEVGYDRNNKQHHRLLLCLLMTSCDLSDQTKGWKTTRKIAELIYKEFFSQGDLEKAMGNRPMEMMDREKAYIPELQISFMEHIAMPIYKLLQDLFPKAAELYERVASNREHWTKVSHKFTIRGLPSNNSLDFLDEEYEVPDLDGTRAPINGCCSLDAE
High affinity 3',5'-cyclic-AMP phosphodiesterase 7A, sequence (Q13946 whole entry): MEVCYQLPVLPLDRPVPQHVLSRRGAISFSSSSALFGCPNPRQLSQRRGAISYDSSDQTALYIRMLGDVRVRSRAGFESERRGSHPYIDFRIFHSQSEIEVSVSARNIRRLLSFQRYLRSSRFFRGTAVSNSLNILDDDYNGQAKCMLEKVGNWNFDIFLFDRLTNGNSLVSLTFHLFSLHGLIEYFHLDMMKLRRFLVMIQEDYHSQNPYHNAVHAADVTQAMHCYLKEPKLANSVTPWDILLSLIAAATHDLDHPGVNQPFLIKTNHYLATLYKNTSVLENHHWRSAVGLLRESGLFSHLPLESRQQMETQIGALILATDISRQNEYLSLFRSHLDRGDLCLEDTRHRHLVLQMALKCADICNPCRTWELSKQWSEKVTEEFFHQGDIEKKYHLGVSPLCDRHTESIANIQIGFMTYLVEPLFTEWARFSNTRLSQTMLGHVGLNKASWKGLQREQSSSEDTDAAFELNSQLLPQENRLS
Dual 3',5'-cyclic-AMP and -GMP phosphodiesterase 11A, sequence (Q9HCR9 whole entry): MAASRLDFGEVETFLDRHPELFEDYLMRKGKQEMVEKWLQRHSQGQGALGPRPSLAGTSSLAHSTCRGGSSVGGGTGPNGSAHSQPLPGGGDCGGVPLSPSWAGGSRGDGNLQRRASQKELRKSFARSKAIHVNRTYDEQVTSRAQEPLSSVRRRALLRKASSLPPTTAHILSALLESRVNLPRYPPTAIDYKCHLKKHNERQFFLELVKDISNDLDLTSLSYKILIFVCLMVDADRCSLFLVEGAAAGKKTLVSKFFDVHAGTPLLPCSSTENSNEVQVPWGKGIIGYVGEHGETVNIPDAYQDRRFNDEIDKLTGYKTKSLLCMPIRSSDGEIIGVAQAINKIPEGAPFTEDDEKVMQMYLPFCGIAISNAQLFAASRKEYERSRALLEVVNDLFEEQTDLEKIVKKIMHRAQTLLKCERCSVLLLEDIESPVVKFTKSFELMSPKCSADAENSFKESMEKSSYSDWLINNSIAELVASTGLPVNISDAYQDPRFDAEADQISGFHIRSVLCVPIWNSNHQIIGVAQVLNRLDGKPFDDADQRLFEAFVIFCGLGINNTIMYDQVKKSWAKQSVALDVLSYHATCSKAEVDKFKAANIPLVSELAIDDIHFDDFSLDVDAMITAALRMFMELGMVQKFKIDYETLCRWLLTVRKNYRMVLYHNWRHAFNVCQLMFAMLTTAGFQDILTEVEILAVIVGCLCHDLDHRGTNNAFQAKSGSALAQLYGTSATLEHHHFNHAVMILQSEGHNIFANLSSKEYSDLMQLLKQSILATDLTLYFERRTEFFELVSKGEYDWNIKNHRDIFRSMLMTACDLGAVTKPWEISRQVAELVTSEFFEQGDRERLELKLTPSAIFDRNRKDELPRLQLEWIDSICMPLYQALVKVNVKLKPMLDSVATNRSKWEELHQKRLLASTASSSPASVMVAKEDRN
High affinity cGMP-specific 3',5'-cyclic phosphodiesterase 9A, sequence (O76083 whole entry): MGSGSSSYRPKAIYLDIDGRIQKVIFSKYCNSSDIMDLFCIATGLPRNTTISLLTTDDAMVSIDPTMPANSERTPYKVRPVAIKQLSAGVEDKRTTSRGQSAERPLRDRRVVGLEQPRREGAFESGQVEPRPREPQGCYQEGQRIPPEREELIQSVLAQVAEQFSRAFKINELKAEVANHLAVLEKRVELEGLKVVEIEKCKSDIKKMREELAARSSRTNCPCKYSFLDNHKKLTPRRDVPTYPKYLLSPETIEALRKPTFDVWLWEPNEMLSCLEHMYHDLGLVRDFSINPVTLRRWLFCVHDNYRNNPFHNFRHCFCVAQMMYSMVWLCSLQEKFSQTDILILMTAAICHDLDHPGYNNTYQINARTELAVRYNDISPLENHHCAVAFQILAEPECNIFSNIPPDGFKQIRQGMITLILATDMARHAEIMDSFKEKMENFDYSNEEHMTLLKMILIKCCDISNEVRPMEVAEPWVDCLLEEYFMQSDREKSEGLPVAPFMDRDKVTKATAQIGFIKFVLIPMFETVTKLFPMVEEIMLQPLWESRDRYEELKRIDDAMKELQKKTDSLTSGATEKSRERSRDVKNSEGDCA
Cone cGMP-specific 3',5'-cyclic phosphodiesterase subunit alpha', sequence (P51160 whole entry): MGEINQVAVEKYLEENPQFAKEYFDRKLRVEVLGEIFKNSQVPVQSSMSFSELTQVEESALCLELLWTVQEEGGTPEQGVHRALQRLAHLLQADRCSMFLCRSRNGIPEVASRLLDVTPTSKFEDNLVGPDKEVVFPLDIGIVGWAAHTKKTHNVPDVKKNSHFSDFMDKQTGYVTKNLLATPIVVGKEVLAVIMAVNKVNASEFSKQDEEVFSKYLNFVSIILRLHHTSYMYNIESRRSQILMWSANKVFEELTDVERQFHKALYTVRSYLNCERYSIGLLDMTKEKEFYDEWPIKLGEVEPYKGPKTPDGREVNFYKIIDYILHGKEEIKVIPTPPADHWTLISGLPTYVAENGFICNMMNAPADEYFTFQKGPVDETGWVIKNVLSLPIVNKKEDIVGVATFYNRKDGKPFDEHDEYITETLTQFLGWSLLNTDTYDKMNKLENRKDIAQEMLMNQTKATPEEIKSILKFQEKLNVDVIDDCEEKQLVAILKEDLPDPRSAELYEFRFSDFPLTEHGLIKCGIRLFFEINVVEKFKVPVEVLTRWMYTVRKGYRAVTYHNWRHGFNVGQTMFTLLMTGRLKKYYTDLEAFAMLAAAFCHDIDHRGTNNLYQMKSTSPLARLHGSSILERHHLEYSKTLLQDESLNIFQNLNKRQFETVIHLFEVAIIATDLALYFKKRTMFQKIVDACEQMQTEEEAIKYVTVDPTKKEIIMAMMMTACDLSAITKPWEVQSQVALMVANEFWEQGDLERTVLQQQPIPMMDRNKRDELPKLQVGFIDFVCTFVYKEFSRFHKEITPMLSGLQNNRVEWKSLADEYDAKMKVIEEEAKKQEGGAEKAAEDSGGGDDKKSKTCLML

Row | EC50 [1] | percent relaxation [2] | IC50 [3] | IC50 [4] | IC50 [5] | inhibition [7] | IC50 [9] | IC50 [12] | IC50 [13] | IC50 [14] | IC50 [16] | IC50 [17] | Stability [18] | IC50 [20] | Compound | Ratio IC50 [6] | Ratio IC50 [8] | Ratio IC50 [10] | Ratio IC50 [11] | Ratio IC50 [15] | Ratio IC50 [19] | also measured
1 | 30 nM | Dose-dependent effect | > 20 µM | > 4 µM | > 20 µM | 97.8% | 3.87 nM | > 4 µM | > 1000 nM | > 4 µM | > 4 µM | 272 nM | Stable | > 20 µM | CCc1ccc([C@@H]2c3[nH]c4ccccc4c3C[C@@H]3C(=O)N(C)CC(=O)N23)s1 | > 258 | > 1000 | > 1000 | > 1000 | > 1000 | 70 | IC50 [21]: > 10 µM
2 | 63 nM | Dose-dependent effect | > 20 µM | > 3 µM | > 20 µM | 99.5% | 2.92 nM | > 3 µM | 127 nM | > 3 µM | > 3 µM | > 1000 nM | Stable | > 20 µM | CCc1ccc([C@@H]2c3[nH]c4ccccc4c3C[C@H]3C(=O)N(CC)C(=O)N23)o1 | 43 | > 1000 | > 1000 | > 1000 | > 1000 | > 342 | IC50 [21]: > 10 µM
